# An excerpt weighted towards active compounds, which were near 0.96% of everything screened.
# LAP4-GFP MLPCN: yeast TOR pathway LAP4-GFP modulation. S. cerevisiae LAP4-GFP multiplex, flow cytometry GFP, 3 h; median GFP as percent of DMSO wells. GFP response vs DMSO, % at 10 µM. 320,000 tested, 0.34% active. AID 2023;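 active = GFP response vs DMSO above a set limit, about the screen mean plus 3 SD, cut at about 150% in these data; inconclusive = under 70 cell events counted for the yeast strain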
# AGP1 TOR yeast: yeast TOR pathway AGP1-GFP modulation; GFP response vs DMSO, % at 10 µM; AID 2066; 320,000 tested, 0.02% active; S. cerevisiae AGP1-GFP multiplex flow cytometry, 3 h; GFP as percent of DMSO wells;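 active = GFP response relative to DMSO above a set limit, near screen average plus 3 SD, cut at about 150% in these data; inconclusive = fewer than 70 cells counted for the yeast strain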;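 note: median GFP channel fluorescence of the gated AGP1 strain per well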
# RPL19A-GFP yeast: alters RPL19A-GFP fluorescence in TOR pathway yeast screen; S. cerevisiae RPL19A-GFP strain, flow cytometry, 3 h; active compounds read low; percent response vs DMSO, % at 10 µM; AID 2025; 330,000 tested, 0.3% active;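 active = percent response vs DMSO below 50%; inconclusive = fewer than 70 events counted for the yeast strain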;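 note: median channel GFP fluorescence of the barcoded RPL19A-GFP strain; ratio of sample median GFP to plate DMSO average so 100% = DMSO; lower means less RPL19A-GFP as with rapamycin TOR inhibition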
# T cell HTS: T cell immune modulation candidate. 2C CD8+ T cell-vesicle binding, flow cytometry; active compounds read low. AID 2052. response (vesicle binding), % at 7 µM. 330,000 tested, 0.068% active;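 active = response, share of CD8 T cells binding vesicles, and their 90th percentile fluorescence all below set limits, cut at about 80% in these data, passing the limit was not always enough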;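 note: values below 100% mean blocked vesicle binding to the CD8+ T cells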
#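 Material: murine 2C transgenic CD8+ T lymphocytes / Also added: QL9-peptide-loaded Drosophila micro-vesicles bearing Ld, ICAM-1 and B7-1 / Schedule: binding step 1.5 h, 37 °C, antibody labelling 20 min, ice / Signal: flow cytometry, PE anti-B7-1 (FL2) versus Alexa647 anti-CD8 (FL8), PFA-fixed / Evaluation: percent CD8+ FL2 mean versus row control / Benchmarks: naked versus QL9-loaded vesicles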
# MEP2-GFP yeast: alters MEP2-GFP fluorescence in TOR pathway yeast screen; 330,000 tested, 0.51% active; S. cerevisiae MEP2-GFP strain, flow cytometry GFP, 3 h; 100% = DMSO control level; GFP response vs DMSO, % at 10 µM;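 active = GFP response versus DMSO above a set limit, roughly screen mean plus 3 SD, cut at about 180% in these data; inconclusive = fewer than 70 cells counted for a yeast strain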;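 note: median GFP fluorescence of the barcode-gated MEP2-GFP cells per well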
# CIT2 TOR yeast: alters CIT2-GFP fluorescence in TOR pathway yeast screen | S. cerevisiae CIT2-GFP strain, flow cytometry, 3 h; 100 means same as DMSO wells | GFP response vs DMSO, % at 10 µM | 320,000 tested, 0.065% active | AID 2029;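 active = GFP response relative to DMSO above a set limit, near the screen mean plus 3 SD, cut at about 150% in these data; inconclusive = Fewer than 70 cells measured for a yeast strain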;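 note: ratio of well median GFP fluorescence to mean of DMSO wells on the plate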
# An asterisk follows results filed as active; i = inactive; u = inconclusive; x = not tested or not shown; [ ] = remark or other dose.
SMILES,LAP4-GFP MLPCN,AGP1 TOR yeast,RPL19A-GFP yeast,T cell HTS,MEP2-GFP yeast,CIT2 TOR yeast
O=C1OC2(c3ccccc31)c1cc(I)c(O)c(I)c1Oc1c2cc(I)c(O)c1I,243.4*,89.5,119.0,i,256.6*,168.7*
CN(Cc1ccccc1F)C(=O)CCNC(=O)c1ccc(C(C)(C)C)cc1,109.5,104.5,98.0,318.3,100.7,102.9
CNC(=O)c1cc(NC(=O)CCn2nc(-c3ccccc3)c3ccccc3c2=O)ccc1OC,101.4,101.8,100.1,238.7,102.2,98.8
O=C(C1=C(O)C(=O)N(CCN2CCOCC2)C1c1cccc(Br)c1)c1cc2ccccc2o1 (configuration not stated),103.3,98.3,96.5,69.4,101.5,86.3
COc1ccnc(N=CNOCc2ccc(Cl)cc2)c1C#N,89.5,20.5,44.7*[may fluoresce violet],350.8,226.1*[may fluoresce violet],u
COc1cccc(/C=C2\SC(=O)N(CCC(=O)NNC(=O)c3ccccc3Cl)C2=O)c1,100.3,100.4,96.5,10.1*,96.3,107.5
COc1cc(OC)c(C(=O)OCC(=O)Nc2ccccc2Cl)cc1OC,113.4,97.8,106.1,184.3,119.7,102.9
CC(C)c1cc(NC(=O)C(C)(C)C)cc(C(C)C)c1O,90.5,22.7,54.6,245.1,202.2*[may fluoresce violet],u
CC1CCCCN1S(=O)(=O)c1ccc2c(c1)C(C)(C)C(=O)N2C (configuration not stated),107.3,108.0,101.3,189.0,109.9,101.1
CSc1cccc(CN2CCC(n3nccc3NC(=O)C3CC3)CC2)c1,92.1,102.1,105.8,676.8,107.2,122.0
Cn1nc(C(C)(C)C)c([N+](=O)[O-])c1C(=O)N1CCCCCC1,101.5,102.6,95.9,349.7,104.8,96.3
CC1Cc2cc(S(=O)(=O)CCC(=O)NC3CCCCC3)ccc2N1C(=O)C1CC1 (configuration not stated),93.9,102.9,102.2,385.0,96.8,103.5
COc1cc(NC(=O)c2ccc(Cl)cc2)c2ncccc2c1,108.0,107.1,114.2,361.0,118.6,108.4
CCC(=O)N1c2ccc(S(=O)(=O)CCC(=O)Nc3nccs3)cc2CC1C (configuration not stated),u,u,28.7*[may fluoresce violet],213.4,u,u
O=C(/C=C/c1cccc(Cl)c1)c1ccc([N+](=O)[O-])o1,135.2,15.0,58.0,130.1,202.0*[may fluoresce violet],u
O=C(CN1CCN(Cc2ccccc2Cl)C1=O)NC1CCCCCCC1,92.8,30.7,x,208.6,208.1*,107.2
COc1cc(NC(=O)c2c(-c3ccccc3Cl)noc2C)c2ncccc2c1,62.3,u,17.6*[may fluoresce violet],397.8,160.3,u
c1ccc(-c2csc3ncnc(N4CCN(Cc5ccc6c(c5)OCO6)CC4)c23)cc1,88.0,93.7,98.8,i,103.5,101.5
CC1CCN(S(=O)(=O)c2cc(C(=O)NC3(C)CCS(=O)(=O)C3)ccc2Br)CC1 (configuration not stated),100.9,99.5,97.9,387.2,99.6,93.7
COc1ccc(NC(=O)N2CCCCCC2)cc1OC,74.2,92.5,119.1,288.6,118.1,107.7
CCOc1ccc(NC(=O)C2=NN(c3ccccc3)C(=O)CC2)cc1S(=O)(=O)N1CCCCC1,100.2,103.0,99.3,660.5,101.0,104.5
Cc1c2cccn2cc[n+]1C,87.6,92.2,96.8,77.6*,90.2,85.4
CCOc1ccc(CCNC(=O)C2CCCN(c3ncnc4c3nc3n4CCCCC3)C2)cc1 (configuration not stated),94.5,92.5,94.5,207.3,126.3,95.9
C=CCC1(CC=C)CCCN1C(=O)C1CCC(=O)N(CCc2ccc(OC)cc2)C1 (configuration not stated),92.3,96.5,101.7,269.1,92.3,93.8
O=C(CCCc1c[nH]c2ccccc12)NCc1ccccc1F,94.9,98.0,103.3,211.7,97.4,83.5
O=C(C1=C(O)C(=O)N(CCN2CCOCC2)C1c1ccc(F)cc1)c1cc2ccccc2o1 (configuration not stated),69.9,u,16.2*[may fluoresce violet],341.7,158.1,u
N=c1n(CCN2CCCCC2)c2ccccc2n1CC(=O)c1ccc(Cl)c(Cl)c1,168.4*,89.6,92.2,0.0,128.3,86.8

# Screening data deposited in PubChem BioAssay by NMMLSC.
